ARFGAP1 inhibitor = rat ARFGAP1 inhibition | Arfgap1-stimulated ARF1 GTP hydrolysis, GDP FP detection | hit rate 0.26% among 360,000 | inhibition, % at 16.5 µM | Q62848;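 active = inhibition above a per-plate limit, mean inhibition of low control wells plus 3 SD, cut at about 25% in these data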;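 also: 0% = DMSO wells with enzyme and 100% = wells lacking Arfgap1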
Target sequence (Q62848 1-136 limits assumed): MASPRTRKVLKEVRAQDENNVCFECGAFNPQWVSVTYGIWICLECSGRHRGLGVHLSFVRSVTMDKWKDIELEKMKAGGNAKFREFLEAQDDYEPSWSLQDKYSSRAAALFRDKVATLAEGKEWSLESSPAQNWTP
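system = rat Arfgap1 catalytic domain, aa 1-136 | technique = FP, GDP Alexa 633 tracer displaced from anti-GDP antibody, 620/688 nm | compound = one concentration, 16.5 µM, DMSO 1.26% | medium = HEPES-based buffer, pH 7.5 | timing = compound-enzyme preincubation 20 min, reaction 120 min, detection 60 min, 25 °C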
ASAP1 GAP inh = ASAP1 ArfGAP inhibition | Q9ULH1 | ASAP1-stimulated ARF1 GTP hydrolysis, GDP FP detection | inhibition, % at 16.5 µM | hit rate 0.19% among 360,000 | AID 624377; in the data active = inhibition above about 25%;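 also: 0% = vehicle with enzyme and substrate and 100% = no enzyme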
bovine MsrA act = bovine methionine sulfoxide reductase A activation. AID 602163. activation, % at 10.6 µM. hit rate 0.3% among 360,000. purified bovine MsrA, absorbance read-out; in the data active = activation above about 7.5%;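 also: 0% = vehicle and 100% = reference activator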
MsrA inhibitor = inhibitors of bovine MsrA; inhibition, % at 15.5 µM; AID 651718; hit rate 0.75% among 360,000; purified bovine MsrA, absorbance read-out;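 also: 0% = vehicle wells with enzyme and 100% = reference inhibitor wells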
MsrA conf = confirmation of bovine MsrA inhibitors; shares compounds with MsrA inhibitor; inhibition, % at 15.5 µM; purified bovine MsrA, absorbance read-out; hit rate 41% among 2,300;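 also: coupled to thioredoxin reductase with NADPH and selenocystamine and DMSO as substrate; 0% = vehicle only and 100% = full effect of reference inhibitor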
* marks the source's active call; other numbers are inactive results; nt = no result shown. In the library only some 1.4% were active in any assay of this set; here they are far more common. Rule as the data show it, unless noted: active = inhibition above about 4.5%; inactive = the rest.

SMILES	ARFGAP1 inhibitor	ASAP1 GAP inh	bovine MsrA act	MsrA inhibitor	MsrA conf
Cc1nn(CC(=O)NCCCN2CCCC2=O)c(C)c1[N+](=O)[O-]	-7.3	-9.4	-5.0	-1.8	nt
Clc1ccc(-c2ccn[nH]2)cc1	-4.1	4.6	-3.4	0.8	nt
COc1ccc(OC)c(N(CC(=O)NCc2ccccc2)S(=O)(=O)c2ccc(OC)c(OC)c2)c1	-5.9	-3.2	-1.8	-0.4	nt
CO[C@H]1CC[C@@]2(C)[C@@H](CC[C@@H]3[C@@H]2CC[C@@]2(C)[C@H]3C[C@H](C(=O)N[C@@H](CCCN=C(N)N)C(=O)NCC(=O)N[C@@H](CC(=O)O)C(N)=O)O[C@]23CCCO3)C1	nt	nt	-7.8	nt	nt
O=[N+]([O-])c1ccc(C=CC=Cc2ccccc2)cc1	2.0	-10.0	-4.3	0.3	nt
CCC(=O)N(Cc1ccco1)c1nc(C(=O)Nc2ccc(Cl)cc2)c(C)s1	7.7	7.3	-10.9	-0.3	nt
COc1ccc(N2CC(C(=O)Nc3ccc([N+](=O)[O-])cc3Br)CC2=O)cc1 (configuration not stated)	9.6	7.3	-5.2	-0.2	nt
COc1ccc(-c2cc(C)no2)cc1S(=O)(=O)NCCCN1CCCCCC1	0.8	0.0	-8.7	1.1	nt
COc1nc(NCCN2CCOCC2)nc(Nc2ccc([N+](=O)[O-])cc2)n1	17.6	-11.8	-12.7	4.8*	3.0
O=C(N/N=C\c1cn[nH]c1-c1ccccc1)c1ccc([N+](=O)[O-])cc1	3.6	-0.3	-1.0	2.6	nt
CCOc1cc(/C=C2\C(=O)ON=C2c2ccccc2)cc(Br)c1O	6.6	-0.6	-7.6	4.3	nt
CCCNC(=O)C1(C)CCCN(Cc2ccc(C)cc2)C1 (configuration not stated)	-5.1	0.9	-2.4	0.1	nt
COc1ccc(NC(=O)N2CCN(c3nc(-c4cccc(OC)c4)cs3)CC2)cc1	-0.8	7.5	-1.9	0.9	nt
O=C(NCCCNc1ccc(C(F)(F)F)cc1[N+](=O)[O-])c1ccc(F)cc1	4.2	-9.9	-1.5	0.6	nt
CCN1CCN(c2nc3ccccc3nc2NS(=O)(=O)c2ccc(NC(C)=O)cc2)CC1	-2.3	-12.3	-11.9	4.7*	2.2
COc1ccc(/C=C/C(=O)Nc2c(C(=O)O)[nH]c3ccccc23)cc1OC	-2.3	-3.5	-8.2	5.6*	3.1
Fc1ccccc1Nc1nc2ccccc2n2nnnc12	-8.3	-11.2	-3.5	11.2*	7.3*
COc1c(O)ccc(/C=N\NC(=O)c2ccc3c(c2)OCO3)c1[N+](=O)[O-]	-0.6	4.4	-4.1	8.1*	4.9*
Cc1ccc(C(=O)N/N=C\c2cccn2C)cn1	5.9	-5.9	-11.3	7.8*	4.7*
NS(=O)(=O)c1ccc(N/N=C/c2ccc[nH]2)c([N+](=O)[O-])c1	1.9	7.2	-10.3	5.1*	5.5*
CO/C=C\C=C/c1nnn(-c2ccc(Cl)cc2)n1	2.5	8.3	-1.2	-1.1	nt
O=C(N/N=C/c1ccc([N+](=O)[O-])cc1)c1cc(C2CC2)[nH]n1	-6.6	2.6	-3.0	5.3*	5.3*
Oc1cccc(/C=N/Nc2cc(N3CCOCC3)nc(N3CCOCC3)n2)c1	9.2	2.8	-3.9	4.9*	6.2*
Fc1ccccc1-c1n[nH]c(=S)n1/N=C/c1c[nH]c2ccccc12	2.1	2.4	0.1	11.4*	7.3*
CCOC(=O)C1=CCC(c2ccc(Cl)cc2)N(S(=O)(=O)c2ccc(C)cc2)C1 (configuration not stated)	3.4	8.1	-8.0	1.0	nt
SMILES	ARFGAP1 inhibitor	ASAP1 GAP inh	bovine MsrA act	MsrA inhibitor	MsrA conf
COC(=O)c1cc2c(c3c4ccccc4n(S(=O)(=O)c4ccccc4)c13)C(=O)N(Cc1ccc(N(C)C)cc1)C2	16.9	-2.1	nt	1.2	nt
Cc1ccc(OCC(=O)NCCNC(=O)c2cnccn2)cc1C	-8.0	-6.0	-0.4	0.0	nt
O=[N+]([O-])c1ccc(N=Nc2ncc[nH]2)cc1	2.8	-4.8	-7.0	1.5	nt
COc1cc(/C=N/NC(=O)[C@H](Cc2c[nH]c3ccccc23)NC(=O)OCC(C)C)cc([N+](=O)[O-])c1O	-15.9	-2.3	-6.8	6.4*	4.4
Nc1ccc(-c2nc3ccc(N)cc3o2)cc1	-6.6	4.2	-2.0	4.8*	5.4*
CC(=O)OCCn1c(C)[n+](CCOC(C)=O)c2cc(Cl)c(Cl)cc21	12.5	-0.7	-2.0	2.0	nt
O=C(O)CC1S/C(=N/N=C/c2ccc(-c3ccc(Cl)cc3[N+](=O)[O-])o2)NC1=O (configuration not stated)	3.1	-7.0	-3.7	4.9*	5.8*
COc1ccc(C2N(c3ccccc3)CCN2c2ccccc2)cc1O	7.4	-3.9	-3.5	0.7	nt
